Laboratory results taken from ChEMBL document CHEMBL1821585, “Fluorinated cannabinoid CB2 receptor ligands: synthesis and in vitro binding characteristics of 2-oxoquinoline derivatives” (Bioorg Med Chem, 2011).

Columns and labels:
[1] = Selectivity ratio of Ki for CB1 receptor to Ki for CB2 receptor
Cannabinoid receptor 2 [2] = molecular target: T1, Cannabinoid receptor 2 (Homo sapiens, UniProt P34972); assay: Displacement of [3H]CP-55940 from human CB2 receptor expressed in human U87 cells after 1 hr by scintillation counting; assay type: cell-based, U-87MG ATCC
Outline: (§1)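 Membranes from lentivirally transduced U87 glioblastoma cells stably expressing hCB1 or hCB2, sorted on an mKateS158A co-reporter. Cells at 80–90% confluence were homogenised in 50 mM Tris-HCl, 5 mM MgCl2, 2.5 mM EDTA, pH 7.4. Aliquots of 30–50 μg protein were incubated 1 h at 4°C with 2.8 nM [3H]CP-55,940 plus graded compound concentrations, then GF/C-filtered. Ki was derived from the competition curves.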

Homo sapiens = species on record: Homo sapiens; assay: Selectivity ratio of Ki for human CB1 receptor to Ki for human CB2 receptor
Cannabinoid receptor 1 [3] = molecular target: T2, Cannabinoid receptor 1 (Homo sapiens, UniProt P21554); assay: Displacement of [3H]CP-55940 from human CB1 receptor expressed in human U87 cells after 1 hr by scintillation counting; assay type: cell-based, U-87MG ATCC; outline: as §1
Cannabinoid receptor 2 [4] = molecular target: T1, Cannabinoid receptor 2; assay: Binding affinity to CB2 receptor
Cannabinoid receptor 1 [5] = molecular target: T2, Cannabinoid receptor 1; assay: Binding affinity to CB1 receptor

T1 sequence (P34972 whole entry): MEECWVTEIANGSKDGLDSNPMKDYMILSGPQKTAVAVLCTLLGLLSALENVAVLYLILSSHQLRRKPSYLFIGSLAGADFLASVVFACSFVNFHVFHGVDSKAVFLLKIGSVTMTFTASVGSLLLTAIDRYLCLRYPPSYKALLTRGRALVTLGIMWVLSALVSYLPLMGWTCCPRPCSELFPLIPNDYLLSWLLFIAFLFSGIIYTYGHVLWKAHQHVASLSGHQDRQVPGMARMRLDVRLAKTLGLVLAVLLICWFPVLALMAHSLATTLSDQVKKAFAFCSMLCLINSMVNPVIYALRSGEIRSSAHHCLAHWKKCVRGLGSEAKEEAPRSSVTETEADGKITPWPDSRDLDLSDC
T2 sequence (P21554 whole entry): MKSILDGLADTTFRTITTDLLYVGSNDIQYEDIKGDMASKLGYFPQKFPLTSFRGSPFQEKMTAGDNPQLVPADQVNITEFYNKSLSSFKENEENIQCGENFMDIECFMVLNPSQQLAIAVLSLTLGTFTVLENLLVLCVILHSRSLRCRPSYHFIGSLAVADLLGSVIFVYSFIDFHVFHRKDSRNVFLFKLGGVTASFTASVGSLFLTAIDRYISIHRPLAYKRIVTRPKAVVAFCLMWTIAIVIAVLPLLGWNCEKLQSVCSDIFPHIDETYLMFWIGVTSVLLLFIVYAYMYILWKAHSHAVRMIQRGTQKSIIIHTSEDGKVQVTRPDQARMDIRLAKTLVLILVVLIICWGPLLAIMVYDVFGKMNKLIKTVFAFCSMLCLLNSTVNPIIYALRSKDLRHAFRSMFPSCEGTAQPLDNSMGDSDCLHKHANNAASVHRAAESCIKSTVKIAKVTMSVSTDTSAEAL

SMILES	Ratio Ki [1]	Ki (Cannabinoid receptor 2 [2]) [µM]	Ratio Ki (Homo sapiens)	Ki (Cannabinoid receptor 1 [3]) [µM]	Ki (Cannabinoid receptor 2 [4]) [nM]	also measured
Cc1ccc(Cn2nc(C(=O)N[C@@H]3C(C)(C)[C@@H]4CC[C@@]3(C)C4)cc2-c2ccc(Cl)c(C)c2)cc1	32					
CCCCCC(C)(C)c1cc(OC)c2c(c1)OC(C)(C)[C@@H]1CCC(C)=C[C@@H]21	170					
CCCCOc1c(OC)ccc2cc(C(=O)NCc3cn(CCF)nn3)c(=O)[nH]c12		0.62	> 16	> 10		
CCCCOc1c(OC)ccc2cc(C(=O)NCCc3cn(CCF)nn3)c(=O)[nH]c12		2.4	> 4	> 10		
CCCCCc1cc2cc(C(=O)NCCc3ccc(F)cc3)c(=O)n(C)c2c(O)c1OC	20100				0.043	Ki (Cannabinoid receptor 1 [5]): 864 µM
CCCCOc1c(OC)ccc2cc(C(=O)NCCCF)c(=O)[nH]c12		0.058	> 172	> 10		
CCCOc1c(OC)ccc2cc(C(=O)NCCc3ccc(F)cc3)c(=O)[nH]c12	16000					
CCCCCOc1c(OC)ccc2cc(C(=O)NCCN3CCOCC3)c(=O)n(C)c12	11000					
COc1ccc2cc(C(=O)NCc3ccc(F)cc3)c(=O)[nH]c2c1OC		> 10	> 1	> 10		
COc1ccc2cc(C(=O)NCCF)c(=O)[nH]c2c1OC		> 10	> 1	> 10		
COc1ccc2cc(C(=O)NCCc3ccc(F)cc3)c(=O)[nH]c2c1OC		0.005		> 10		
COc1ccc2c(c1)c(CCN1CCOCC1)c(C)n2C(=O)c1cccc(Cl)c1Cl	146				14	
CCCCCOc1c(OC)ccc2cc(C(=O)NCCc3ccncc3)c(=O)[nH]c12	20800				0.01	
CCCCCc1cc2cc(C(=O)NCCc3ccc(F)cc3)c(=O)[nH]c2c(O)c1OC	66600				0.036	Ki (Cannabinoid receptor 1 [5]): 2400 µM
CCCCOc1c(OC)ccc2cc(C(=O)NCCc3ccc(N)cc3)c(=O)[nH]c12					22.3	IC50 (Cannabinoid receptor 2 [4]): 0.00158 µM
CCCCOc1c(OC)ccc2cc(C(=O)NCCF)c(=O)[nH]c12		0.486	> 20.5	> 10		
CCCCOc1c(OC)ccc2cc(C(=O)NCc3ccc(F)cc3)c(=O)[nH]c12		0.0028	> 3570	> 10		
CCCCCc1cc2cc(C(=O)OC)c(=O)[nH]c2c(O)c1OC	262000				0.014	
CCCCOc1c(OC)c([N+](=O)[O-])cc2cc(C(=O)NCCc3ccc(F)cc3)c(=O)[nH]c12		0.0014	> 7140	> 10		
CCCCOc1c(OC)ccc2cc(C(=O)O)c(=O)[nH]c12	28300				0.032	
COc1ccc2cc(C(=O)NCC(F)c3ccccc3)c(=O)[nH]c2c1OC (centres undefined)		0.022	> 454	> 10		
CCCCCCC(C)(C)c1cc(OC)c(C2CCCC(C)(O)C2)c(OC)c1 (centres undefined)	220				23	Ki (Cannabinoid receptor 1 [5]): 5.05 µM
CCCCOc1c(OC)ccc2cc(C(=O)NCC(F)c3ccccc3)c(=O)[nH]c12 (centres undefined)		0.0008	> 12500	> 10		
Cc1c(C(=O)NN2CCCCC2)nn(-c2ccc(Cl)cc2Cl)c1-c1ccc(Cl)cc1	32					
CCCCOc1c(OC)ccc2cc(C(=O)NCCc3ccc(F)cc3)c(=O)[nH]c12		0.0024	> 4170	> 10		
